Data: ChEMBL document CHEMBL4513216, “Probing the Open Global Health Chemical Diversity Library for Multistage-Active Starting Points for Next-Generation Antimalarials” (ACS Infect Dis, 2020)

Experiment: Toxicity liver stage against HepG2, at 10uM
Type: cell-based
Design: test concentration 10 uM, cell line HepG2-A16-CD81EGFP
Conditions: human, HepG2-A16-CD81EGFP cells; read-out: INHIBITION
How it was run: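 Uninfected HepG2-A16-CD81EGFP cells, 3 × 10^3 per well, 1536-well, plated on prespotted compound at 10 μM final, parasite-free screening media added to match infected plates; puromycin 10 μM positive, DMSO 0.5% negative; run in parallel with 48 h PbLuc assay at 37 °C, 5% CO2; viability by CellTiter-Glo luminescence, normalized to controls.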

Row | SMILES | cytotoxicity at 10 µM
1 | O=C(Cn1cccn1)NCC1CCN(Cc2cc3ccccc3[nH]2)C1 (stereo not drawn) | 7.11%
2 | COc1ccccc1C(C(=O)O)N1CCCN(C2CCCC2)CC1 (stereo not drawn) | -9.12%
3 | Cc1cnn(C2CN(Cc3nnc(-c4ccccc4Cl)o3)C2)c1 | -2.76%
4 | COc1ccccc1C1SCC(=O)Nc2c1c(=O)[nH]n2C1CCCCC1 (stereo not drawn) | -1.2%
5 | O=C(c1cscn1)N1CCc2[nH]nc(Nc3ccccc3)c2C1 | 7.82%
6 | Cc1c(NCC(C)(C)C)cccc1C(=O)NCc1ncnn1C | -3.53%
7 | Cc1ccc(C2CCCCCN2Cc2cn(C)nc2C)cc1 (stereo not drawn) | -8.56%
8 | CNC(=O)CN1CCC2(CC1)C[C@@H](O)[C@H](c1ccccc1)NC2=O | -32.2%
9 | CNC(=O)CN1CCC12CCN(C(=O)Cc1ccccc1)C2 (stereo not drawn) | -75.4%
10 | CC1(C)CN(c2cc(C3CC3)ncn2)C[C@]1(C)O | 1.4%
11 | CCc1nc(CN(C)C(=O)C2CCC(=O)N(CC3CCCCC3)C2)no1 (stereo not drawn) | 4.46%
12 | Cc1cccc(-n2nc(CC(C)C)nc2[C@H](C)O)c1 | 5.54%
13 | COc1cc2c(cc1OC)CN(C(=O)Cn1nc(C)cc1C)CC2 | 1.29%
14 | O=C(NC1CCCN(CCc2ccccc2)C1)c1ccccn1 (stereo not drawn) | -5.42%
15 | O=C(Cc1ccc2c(c1)CCO2)Nc1ccc(-n2cncn2)nc1 | 3.62%
16 | COCCN1CC=C(c2cccc(OC)c2)CC1 | 6.45%
17 | CCc1ccc2nc(C)cc(C(=O)NC[C@@H]3CCNC[C@H]3O)c2c1 | -3%
18 | Cc1cc2nc(CO[C@H]3CN(C(=O)C4CC4)C[C@H]3F)[nH]c2cc1C | -43.4%
19 | O=C(CCc1ccccn1)NC1CCCN(C2Cc3ccccc3C2)C1 (stereo not drawn) | 1.96%
20 | Cc1cc(NC(=O)CN2CCCC2c2noc(C)n2)n(C)n1 (stereo not drawn) | -2.3%
21 | O=C(O)c1cc(Br)cnc1OCC1CC1 | 6.43%
22 | O=C(c1ccc2c(c1)OCO2)N1CCN2C(=O)NC[C@H]2C1 | 2.02%
23 | O=C(NCCNc1ncccn1)N1CCCC1 | -12.8%

Row | SMILES | cytotoxicity at 10 µM
24 | O=S(=O)(c1cccs1)N1CCCn2cnc(CN3CCCC3)c2C1 | 1.14%
25 | CCc1nc(CN2CCOC(Cn3nc(C)nc3C)C2)no1 (stereo not drawn) | -5.38%
26 | CCCNC(=O)Cn1cc(-c2ccccc2)cn1 | -0.553%
27 | CC(C)n1[nH]c(=O)c2c1NC(=O)CSC2c1cccc(OCC(N)=O)c1 (stereo not drawn) | 8.46%
28 | COc1ccc(F)cc1S(=O)(=O)NCC(c1cccn1C)N(C)C (stereo not drawn) | -20.7%
29 | COc1cc(N2CCC[C@]3(C(=O)O)CN(C(C)C)C[C@@H]3C2)ncn1 | 4.14%
30 | COCC(=O)N1CCCCC1c1nc(C)c2c(n1)N(C1CC1)C(=O)CC2 (stereo not drawn) | -1%
31 | CN1CCN(CC(NCc2cccc(O)c2)c2ccccc2)CC1 (stereo not drawn) | -3.89%
32 | O=C(NCc1ccc(-n2cncn2)nc1)c1cnccn1 | -5.18%
33 | CC(=O)Nc1nc(C(=O)N2CCCC(c3cc(C)[nH]n3)C2)cs1 (stereo not drawn) | -8.85%
34 | Cc1csc2c(N3CCNC(C(=O)NCc4cccnc4)C3)ncnc12 (stereo not drawn) | 1.74%
35 | CNC(=O)c1cccc(CNC2CCSc3c(Cl)cccc32)c1 (stereo not drawn) | 12.8%
36 | COc1cccc(CN(C)Cn2nc(C(C)(C)C)ccc2=O)c1 | 1.12%
37 | CC(C)(C)c1ccc(OCC(N)=O)c(CN2C[C@H]3CC(O)C[C@H]3C2)c1 (stereo partly drawn) | -5.28%
38 | CC1CN(C)CCN1C(=O)c1ccn(-c2ccc(F)cc2)n1 (stereo not drawn) | -5.3%
39 | O=C1C(n2nnc(-c3cccs3)n2)CCN1CC(F)(F)F (stereo not drawn) | -0.0198%
40 | CN(Cc1ccc(F)cc1)C(=O)NCc1nnc2n1CCCCC2 | -10.1%
41 | O=C(c1ccncc1F)N1CCc2ncnc(C3CC3)c2CC1 | -78.4%
42 | CCCC(C)CS(=O)(=O)NCc1cccnc1OC (stereo not drawn) | -18%
43 | Cc1cc(CN2CCC(N(C)Cc3nnc(C4CC4)n3C)C2)on1 (stereo not drawn) | -11.6%
44 | COc1ccc(S(=O)(=O)N2CCOC[C@H](Oc3cnccn3)C2)cc1 | 10.4%
45 | COc1cc(CNC2CCc3nc(C)nn3C2)cc2c1OCCO2 (stereo not drawn) | -9.16%
46 | Cc1csc(C(C)(C)NCC(=O)N(C)Cc2ccc(C)o2)n1 | -1.12%

Row | SMILES | cytotoxicity at 10 µM
47 | Cc1ccc(S(=O)(=O)N[C@H](CO)C(C)C)cc1N(C)C | -5.53%
48 | CC(C)(C)CC(=O)NCC(=O)Nc1ccn(Cc2ccncc2)n1 | 13.2%
49 | COCC1CN(CCc2ccc(OC)c(OC)c2)Cc2c1cnn2C (stereo not drawn) | -105%
50 | N#Cc1nccnc1N1CCN(CCOCc2ccccc2)CC1 | -18.4%
51 | CC(C)C(CNCc1cccc2c1OCO2)N1CCOCC1 (stereo not drawn) | -49.1%
52 | O=C(CCc1cc2n(n1)CCCN(C(=O)c1ccncc1)C2)NC1CC1 | 12.2%
53 | Cc1cccc(-c2noc([C@@H]3C[C@@H](O)CN3C)n2)c1 | -3.54%
54 | Cn1ccc2ccc(C(=O)NC3CCOC(C)(C)C3)cc21 (stereo not drawn) | 3.13%
55 | c1ccc(CN(Cc2ncc[nH]2)Cc2nccs2)cc1 | 6.35%
56 | Cc1nn(C)cc1-c1cc(C(F)(F)F)c2c(C)nn(CC(=O)O)c2n1 | -4.79%
57 | COc1cc(C(=O)NCC2CCCN(Cc3ccco3)C2)ccn1 (stereo not drawn) | -3.94%
58 | COc1cc(CN(C)C(=O)NCCC2CCCO2)ccc1SC (stereo not drawn) | -13.8%
59 | O=C(NCCOc1ncc(Cl)cc1Cl)c1ccncc1F | -3.78%
60 | CC(=O)N1CCCN(S(=O)(=O)c2cc3ccccc3o2)CC1 | 18.8%
61 | CN(C)CCO[C@H]1C[C@@H](O)C12CCN(c1nccc3ccccc13)CC2 | 2.2%
62 | CNc1ncc(C(=O)N2CC[C@@](O)(C3CCOCC3)[C@H](C)C2)cn1 | 4.56%
63 | CCC(=O)N1CCC(Cc2ccccc2-c2ccccc2F)(C(N)=O)C1 (stereo not drawn) | -10.8%
64 | O=C1C(NS(=O)(=O)c2ccc(F)cc2)CCN1Cc1ccccc1 (stereo not drawn) | -3.48%
65 | C/N=C1/c2cc3cc(OC)ccc3n2CCN1C | 3.34%
66 | Cc1nsc(NC(=O)N2CCc3sccc3C2)n1 | 18.5%
67 | Cc1cc(C)nc(N2CC[C@H](Oc3ccccc3F)[C@@H](O)CC2)n1 | 3.72%
68 | CN(C)c1nc2c(c(NCc3nnc4n3CCCCC4)n1)CCNC2 | -1.37%
69 | COC(=O)c1cccc(S(=O)(=O)NCC(c2ccco2)N2CCCC2)c1 (stereo not drawn) | -1.74%

Row | SMILES | cytotoxicity at 10 µM
70 | CCN(CCCc1ccccc1)CC1(C)Cc2c(N)nc(N)nc2O1 (stereo not drawn) | 0.822%
71 | CCCc1noc(CN2CCC(C(=O)Nc3cnn(CC)c3)CC2)n1 | -0.988%
72 | Cc1cc(NC(=O)NCCc2ccsc2)n(C)n1 | 12.3%
73 | Cc1cccc(C2CCN(S(=O)(=O)c3cn(C)cn3)CC2)n1 | -20.2%
74 | Cc1cnc2n1CCN(C)C21CCN(C(=O)CC(C)C)CC1 | -5.85%
75 | O=C(CNC(=O)C1CC1)NCc1ccc(Cl)s1 | -3.12%
76 | CC(C)c1nc(CSc2nnc(Cn3cncn3)o2)cs1 | 3.19%
77 | Cc1nnc(N2CCNCC2)c(C(N)=O)c1C | 3.52%
78 | CC(NC(=O)N1CCCC1)c1ccc(S(N)(=O)=O)cc1 (stereo not drawn) | -8.2%
79 | Cn1cc(C(=O)Nc2ccc3c(c2)CN(C(=O)C2CC2)CC3)nn1 | 4.59%
80 | CS(=O)(=O)CCCNC(=O)Nc1sc2ccccc2c1Cl | 6.54%
81 | O=C(O)c1cc2c(nc1NCC1CC1)CCN(C1CCOC1)CC2 (stereo not drawn) | 7.83%
82 | CCC(CC)C(=O)NCCc1ccn(-c2ccccc2)n1 | -8.8%
83 | Cc1nc(CNC(=O)Nc2c(C)n[nH]c2C)cs1 | 3.51%
84 | Cc1nn(C)c2ncnc(NCc3nncn3C3CCCCC3)c12 | -10.2%
85 | CCOc1ccc(CNC(C)c2c(C)nn(C)c2C)cc1 (stereo not drawn) | -0.00326%
86 | COc1cccc2cc(CNCc3ccnc(N4CCCCC4)c3)oc12 | -0.381%
87 | CN(Cc1cn2c(n1)CN(CC1CCOC1)CC2)Cc1ccco1 (stereo not drawn) | -82.9%
88 | Cc1cc(Cl)ccc1S(=O)(=O)NCC(C)N1CCN(C)CC1 (stereo not drawn) | 8.35%
89 | CCc1nc(NCCCOC)c2c(n1)c(C)nn2C | 2.92%
90 | CC(NC(=O)COc1cccc[n+]1[O-])C1CC1 (stereo not drawn) | -6.66%
91 | CC(C)N1C(=O)C2(CCN(C)CC2)c2cc(F)ccc21 | -110%
92 | O=C1N(CC2CCCC2)CCC12CCN(c1ncc(F)cn1)CC2 | 11.2%

Row | SMILES | cytotoxicity at 10 µM
93 | COc1c(CNCCNC(=O)c2ccc(C)cc2)c(C(C)C)nn1C | -0.945%
94 | Cc1csc(S(=O)(=O)N2CCN(C)C3(CCC(=O)N(C)CC3)C2)c1 (stereo not drawn) | 1.67%
95 | CN(Cc1ncnn1C)C(=O)CCn1ccc2ccccc21 | 1.16%
96 | COCCCC1(CO)CCCN(Cc2ccc(F)c(OC)c2)C1 (stereo not drawn) | -142%
97 | COc1ccccc1-c1ncc(CN2CCC3(CCNCC3)CC2)cn1 | -1.49%
98 | Cc1cc(O)n(-c2ccc3nnc(C)n3n2)n1 | 9.24%
99 | Cn1ncc2cnn(CC(O)COc3cccc4[nH]ccc34)c2c1=O (stereo not drawn) | 13.2%
100 | c1ccc(-c2nc(CN3CCCC(Cn4cncn4)C3)co2)cc1 (stereo not drawn) | 3.18%
101 | Nc1nc2c(c(N3CCC(CN4CCCC4=O)CC3)n1)CCNCC2 | -3.95%
102 | CCN(C)C1COC2(CCN(C(=O)c3cccc(Cl)c3)CC2)C1 (stereo not drawn) | -5.66%
103 | CC(C)N(C)Cc1cnc2n1CCN(Cc1ccsc1)C2 | 1.96%
104 | CNCC[C@H]1CC(C)(C)Oc2ccc(C)cc21 | 0.526%
105 | Cc1cccc(COC[C@@]23CCC[C@@H]2CN(S(=O)(=O)N(C)C)C3)n1 | -6.87%
106 | Cc1nc(C(=O)N2CCC(Nc3cccnn3)CC2)cs1 | 6.74%
107 | COc1cccnc1NC(=O)COC1CCCC1 | 8.06%
108 | CCOc1ccc(CN(C)C(=O)NC(C)c2nncn2C)cc1 (stereo not drawn) | 8.62%
109 | NC(=O)C1CCN(CCc2ccc(NC(=O)C3CCC3)cc2)CC1 | -3.86%
110 | CCCN1CCN(Cc2cc3cc(OCC)ccc3[nH]c2=O)CC1 | -9.91%
111 | Cc1ccc(NC2CCN(C(=O)c3ccc(C#N)cc3)CC2)nn1 | -4.28%
112 | c1ccc(N2CC3(CCN(Cc4cccnc4)C3)C2)nc1 | 1.11%
113 | CCN(C(=O)NCc1ccc(C)cc1OC)C(C)c1cccnc1 (stereo not drawn) | 6.32%
